Measured values: ChEMBL document CHEMBL1144910, “S-acyl-2-thioethyl aryl phosphotriester derivatives of AZT: synthesis, antiviral activity, and stability study” (J Med Chem, 2003)

Assays:
[1] = test system: CEM-SS; test: Cytotoxic concentration required to reduce the viability […] by 50% in CEM-SS cells; assay type: functional; conditions: Homo sapiens
Outline: (§1)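 Viability measured in uninfected cells of each line; CC50 is the concentration reducing viability by 50%. Values are averages of at least three separate experiments, with variation under standard operating procedures below ±10%.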

[2] = test system: CEM-SS; test: Effective concentration required to inhibit the replication of HIV-1 by 50% in CEM-SS cells; assay type: functional, cell-based; conditions: Homo sapiens
Outline: (§2)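 Cells infected with HIV-1; EC50 is the concentration inhibiting viral replication by 50%. Values are averages of at least three separate experiments, with variation below ±10%.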

[3] = test system: CCRF-CEM; test: Cytotoxic concentration required to reduce the viability […] by 50% in CEM/TK cells; assay type: functional; conditions: Homo sapiens; outline: as §1
[4] = test system: CCRF-CEM; test: Effective concentration required to inhibit the replication of HIV-1 by 50% in CEM/TK cells; assay type: functional, cell-based; conditions: Homo sapiens; outline: as §2
[5] = test system: MT4; test: Cytotoxic concentration required to reduce the viability […] by 50% MT-4 cells; assay type: functional; conditions: Homo sapiens; outline: as §1
[6] = test system: MT4; test: Effective concentration required to inhibit the replication of HIV-1 by 50% in MT-4 cells; assay type: functional, cell-based; conditions: Homo sapiens; outline: as §2
[7] = In vitro Apparent partition coefficients of mixed aryl phosphodiester was determined; assay type: physicochemical; conditions: octanol/water
Outline: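 Apparent log P by an adapted shake-flask method, partitioning between 1-octanol and 0.02 M potassium phosphate buffer at pH 7.2. Each compound was run in triplicate.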

[8] = Half-life was determined for the compound in cell extracts (CE); assay type: ADME
Outline: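 Total CEM-SS cell extracts, 37 °C, phosphotriester at 50 µM initial concentration. Samples analysed by on-line ISRP-cleaning HPLC (C18, acetonitrile gradient in 20 mM triethylammonium acetate pH 6.9, 267 nm). Products identified by HPLC-ESI-MS and/or co-injection. Relative amounts taken from peak areas. Half-lives derived from pseudo-first-order rate constants fitted by mono- or polyexponential regression.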

[9] = Half-life was determined for the compound in cell extracts pre-incubated with EDTA; stable; assay type: ADME
[10] = Half-life was determined for the compound in heat inactivated cell extracts; stable; assay type: ADME
[11] = Half-life was determined for the compound in cell extracts pre-incubated with EDTA; assay type: ADME

| half-life [8] [h] | T1/2 [9] | T1/2 [10] | half-life [11] [h] | SMILES | CC50 [1] [µM] | EC50 [2] [µM] | CC50 [3] [µM] | EC50 [4] [µM] | CC50 [5] [µM] | EC50 [6] [µM] | logD [7] |
| --- | --- | --- | --- | --- | --- | --- | --- | --- | --- | --- | --- |
|  |  |  |  | Cc1cn([C@H]2C[C@H](N=[N+]=[N-])[C@@H](COP(=O)(OCCSC(=O)C(C)(C)C)Oc3ccc(C[C@H](N)CO)cc3)O2)c(=O)[nH]c1=O (stereo not given in full) | > 100 | 0.007 | > 100 | 7 | > 100 | 0.018 | 0.64 |
|  |  |  |  | Cc1cn([C@H]2C[C@H](N=[N+]=[N-])[C@@H](COP(=O)(OCCSC(=O)C(C)(C)C)Oc3ccc(C[C@H](NC(=O)OC(C)(C)C)C(=O)N(C(=O)OC(C)(C)C)C(=O)OC(C)(C)C)cc3)O2)c(=O)[nH]c1=O (stereo not given in full) | > 10 | 0.049 | > 10 | 4 | > 10 | 0.034 | 5 |
|  |  |  |  | Cc1cn([C@H]2C[C@H](N=[N+]=[N-])[C@@H](COP(=O)(OCCSC(=O)C(C)(C)C)Oc3ccc(C[C@H]4COC(C)(C)N4C(=O)OC(C)(C)C)cc3)O2)c(=O)[nH]c1=O (stereo not given in full) | > 10 | 0.031 | > 10 | 9 | > 10 | 0.098 | 3.7 |
|  |  |  |  | Cc1cn([C@H]2C[C@H](N=[N+]=[N-])[C@@H](COP(=O)(OCCSC(=O)C(C)(C)C)Oc3ccc(C[C@H](N)C(N)=O)cc3)O2)c(=O)[nH]c1=O (stereo not given in full) | > 10 | 0.002 | > 10 | 4 | > 10 | 0.016 | 1.27 |
|  |  |  |  | CC(=O)N[C@@H](Cc1ccc(OP(=O)(OCCSC(=O)C(C)(C)C)OC[C@H]2O[C@@H](n3cc(C)c(=O)[nH]c3=O)C[C@@H]2N=[N+]=[N-])cc1)C(N)=O (stereo not given in full) | > 10 | 0.082 | > 10 | 8 | > 10 | 0.066 | 1.52 |
|  |  |  |  | CC(=O)N(C(=O)OC(C)(C)C)[C@@H](Cc1ccc(OP(=O)(OCCSC(=O)C(C)(C)C)OC[C@H]2O[C@@H](n3cc(C)c(=O)[nH]c3=O)C[C@@H]2N=[N+]=[N-])cc1)C(=O)N(C(=O)OC(C)(C)C)C(=O)OC(C)(C)C (stereo not given in full) | > 10 | 0.015 | > 10 | 6 | > 10 | 0.032 | 5.8 |
|  |  |  |  | Cc1cn([C@H]2C[C@H](N=[N+]=[N-])[C@@H](COP(=O)(OCCSC(=O)C(C)(C)C)Oc3ccc(C[C@@H](CO)NC(=O)OC(C)(C)C)cc3)O2)c(=O)[nH]c1=O (stereo not given in full) |  | 0.017 | > 10 | 4 | > 10 | 0.044 | 2.5 |
| 12.8 | stable | stable |  | Cc1cn([C@H]2C[C@H](N=[N+]=[N-])[C@@H](COP(=O)(O)Oc3ccc(C[C@H](N)C(=O)O)cc3)O2)c(=O)[nH]c1=O.Cl |  |  |  |  |  |  |  |
| 68 | stable | stable |  | Cc1cn([C@H]2C[C@H](N=[N+]=[N-])[C@@H](COP(=O)(O)Oc3ccc(C[C@H](N)CO)cc3)O2)c(=O)[nH]c1=O.Cl |  |  |  |  |  |  |  |
| 19.3 |  | stable | 166 | CC(=O)N[C@@H](Cc1ccc(OP(=O)(O)OC[C@H]2O[C@@H](n3cc(C)c(=O)[nH]c3=O)C[C@@H]2N=[N+]=[N-])cc1)C(N)=O.Cl |  |  |  |  |  |  |  |
|  |  |  |  | Cc1cn([C@H]2C[C@H](N=[N+]=[N-])[C@@H](COP(=O)(OCCSC(=O)C(C)(C)C)Oc3ccc(C[C@H](N)C(=O)O)cc3)O2)c(=O)[nH]c1=O (stereo not given in full) | > 100 | 0.006 | > 100 | 29 | > 10 | 0.075 | 0.25 |
|  |  |  |  | Cc1cn([C@H]2C[C@H](N=[N+]=[N-])[C@@H](CO)O2)c(=O)[nH]c1=O [ZIDOVUDINE] | > 100 | 0.003 | > 100 | > 100 | > 100 |  | 0.06 |
